Molecules are shown by their SMILES. ≈ marks a conversion by molar mass, not a printed value. Non-standard residues stand in square brackets, D forms with d. Residues, ends and D or L forms follow the SMILES beside them. ξ: configuration not given here. *: point of attachment. Cbz = O=C(OCc1ccccc1)*; ξNva = CCCC(N)C(=O)O

Series [1] can be described thus: Tested for solubility of the compound. The format is ADME. The settings on record: read-out: S. Summed up: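 The DMA stock was diluted in 0.9% saline to 3% DMA (inhibitor ≤0.9 mg/mL) and brought to pH 2.75 with 0.1 N HCl. It was sonicated 5 min, held 15 min at room temperature and centrifuged 5 min at 16500g. Supernatant concentration came from C4 reverse-phase HPLC (60 °C, 210 nm) peak area, calibrated against standards in acetonitrile.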

The target in series [2] is T1, Calpain-2 catalytic subunit (Bos taurus, UniProt Q27971).
T1 sequence (Q27971 whole entry): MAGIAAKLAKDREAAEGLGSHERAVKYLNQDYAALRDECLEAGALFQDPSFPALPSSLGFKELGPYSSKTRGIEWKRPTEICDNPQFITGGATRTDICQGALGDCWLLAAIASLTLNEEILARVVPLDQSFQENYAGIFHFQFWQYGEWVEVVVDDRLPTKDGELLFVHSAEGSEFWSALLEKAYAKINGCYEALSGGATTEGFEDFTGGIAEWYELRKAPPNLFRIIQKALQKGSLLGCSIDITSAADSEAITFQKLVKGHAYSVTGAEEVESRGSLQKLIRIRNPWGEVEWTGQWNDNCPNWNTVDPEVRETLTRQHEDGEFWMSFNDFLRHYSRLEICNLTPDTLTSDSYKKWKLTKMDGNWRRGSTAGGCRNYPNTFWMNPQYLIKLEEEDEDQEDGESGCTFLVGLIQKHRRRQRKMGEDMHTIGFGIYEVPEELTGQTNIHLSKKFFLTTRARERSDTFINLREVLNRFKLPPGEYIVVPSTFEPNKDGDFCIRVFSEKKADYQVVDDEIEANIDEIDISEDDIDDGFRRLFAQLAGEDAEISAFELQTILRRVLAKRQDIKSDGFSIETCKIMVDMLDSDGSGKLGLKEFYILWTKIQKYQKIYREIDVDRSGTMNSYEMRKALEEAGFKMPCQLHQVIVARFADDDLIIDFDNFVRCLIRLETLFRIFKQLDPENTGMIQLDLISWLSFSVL
Briefly: Tested for inhibitory activity on bovine calpain 2 from heart.

In the case of `CCS(=O)(=O)CCNC(=O)C(=O)[C@@H](Cc1ccccc1)NC(=O)[C@H](CC(C)C)NC(=O)OCc1ccccc1`, the solubility in series [1] amounted to 730 µg/mL (≈ 1300 µM).
The term Ki denotes the equilibrium dissociation constant of an inhibitor or competing ligand from its target. Low values mean a stronger hold on the target, high ones a looser hold on the target. Compound `CCCC(NC(=O)[C@H](CC(C)C)NC(=O)OCc1ccccc1)C(=O)NCC` (stereo partly drawn) (Cbz-Leu-[ξNva]-NHEt) yielded an inhibitory constant (Ki) in series [2] of 0.05 µM.

The values above are taken from ChEMBL document CHEMBL1127779, “Stereospecific synthesis of peptidyl alpha-keto amides as inhibitors of calpain” (J Med Chem, 1994).
